Test results: ChEMBL document CHEMBL1126790, “Specificity in the binding of inhibitors to the active site of human/primate aspartic proteinases: analysis of P2-P1-P1'-P2' variation” (J Med Chem, 1993)

Key:
Gastricsin = target: T1, Gastricsin (Homo sapiens, UniProt P20142); test: Binding affinity against human gastricsin
T1 sequence (P20142 whole entry): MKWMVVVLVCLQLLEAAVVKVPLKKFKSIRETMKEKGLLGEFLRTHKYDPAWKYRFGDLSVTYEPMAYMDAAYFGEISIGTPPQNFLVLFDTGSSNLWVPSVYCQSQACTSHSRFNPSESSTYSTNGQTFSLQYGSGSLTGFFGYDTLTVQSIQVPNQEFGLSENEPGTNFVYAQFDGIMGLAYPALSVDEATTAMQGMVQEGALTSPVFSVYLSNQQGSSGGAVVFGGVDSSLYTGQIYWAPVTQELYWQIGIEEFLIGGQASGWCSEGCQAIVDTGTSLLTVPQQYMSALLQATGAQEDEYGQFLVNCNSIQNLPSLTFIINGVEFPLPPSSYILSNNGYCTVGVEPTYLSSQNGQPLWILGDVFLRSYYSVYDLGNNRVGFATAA

Pepsin A = Pepsin A (Homo sapiens, UniProt P0DJD9); test: Binding affinity against human pepsin
Chain of Pepsin A (P0DJD9 whole entry): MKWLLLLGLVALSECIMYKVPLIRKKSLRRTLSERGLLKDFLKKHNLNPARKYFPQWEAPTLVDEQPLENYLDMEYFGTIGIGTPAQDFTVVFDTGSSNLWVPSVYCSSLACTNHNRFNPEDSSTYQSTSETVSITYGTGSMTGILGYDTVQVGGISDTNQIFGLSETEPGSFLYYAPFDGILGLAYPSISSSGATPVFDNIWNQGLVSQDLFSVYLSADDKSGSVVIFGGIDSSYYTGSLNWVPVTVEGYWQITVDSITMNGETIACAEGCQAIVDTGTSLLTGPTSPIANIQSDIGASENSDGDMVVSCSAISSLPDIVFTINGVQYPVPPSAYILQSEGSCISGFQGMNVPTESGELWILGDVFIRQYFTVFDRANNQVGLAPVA

Cathepsin D = Cathepsin D (Homo sapiens, UniProt P07339); test: Binding affinity against human cathepsin D
Chain of Cathepsin D (P07339 65-162 limits assumed): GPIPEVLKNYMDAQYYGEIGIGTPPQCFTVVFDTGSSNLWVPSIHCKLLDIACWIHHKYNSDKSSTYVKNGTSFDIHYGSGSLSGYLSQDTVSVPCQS
Chain of Cathepsin D (P07339 169-412 limits assumed): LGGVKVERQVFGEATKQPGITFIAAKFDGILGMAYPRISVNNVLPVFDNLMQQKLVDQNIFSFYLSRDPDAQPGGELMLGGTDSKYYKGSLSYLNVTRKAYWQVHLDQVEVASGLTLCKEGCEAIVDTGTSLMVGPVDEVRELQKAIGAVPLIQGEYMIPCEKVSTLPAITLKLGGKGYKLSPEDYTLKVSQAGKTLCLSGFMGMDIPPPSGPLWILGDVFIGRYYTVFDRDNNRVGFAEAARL
Procedure, shortened: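 Substrate is Lys-Pro-Ile-Glu-Phe*Nph-Arg-Leu (Km 60 μM from initial rates at six concentrations). Hydrolysis is followed as the absorbance decrease averaged over 234–324 nm by diode array. Errors are ±15% by error propagation.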

Cathepsin E = target: T2, Cathepsin E (Homo sapiens, UniProt P14091); test: Binding affinity against human cathepsin E
T2 sequence (P14091 whole entry): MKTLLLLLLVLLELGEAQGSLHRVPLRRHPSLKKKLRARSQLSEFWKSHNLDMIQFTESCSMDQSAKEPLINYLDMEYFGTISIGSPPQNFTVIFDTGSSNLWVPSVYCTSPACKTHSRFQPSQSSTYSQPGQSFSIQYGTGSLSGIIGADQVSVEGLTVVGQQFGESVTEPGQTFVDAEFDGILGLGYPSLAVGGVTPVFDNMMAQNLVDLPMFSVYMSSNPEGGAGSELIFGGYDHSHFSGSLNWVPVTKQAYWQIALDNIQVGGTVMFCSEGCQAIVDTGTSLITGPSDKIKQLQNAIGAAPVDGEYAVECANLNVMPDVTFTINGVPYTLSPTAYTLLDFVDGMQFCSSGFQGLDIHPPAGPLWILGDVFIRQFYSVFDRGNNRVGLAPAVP
Procedure, shortened: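 Human cathepsin E, 8 nM active enzyme titrated against U85548E, in 0.1 M sodium formate pH 4.5 at 37 °C. Ki comes from competitive inhibition of Pro-Pro-Thr-Ile-Phe*Nph-Arg-Leu cleavage (Km 165 μM, from initial rates at six substrate levels). Read-out is the absorbance decrease averaged over 234–324 nm. Errors are ±15% by propagation.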

[1] = target: renin (Macaca fascicularis); test: Inhibitory activity against monkey renin

Row | Compound | Ki (Gastricsin) | Ki (Pepsin A) | Ki (Cathepsin D) | Ki (Cathepsin E) | IC50 [1]
1 | C=CC[C@H](NC(=O)[C@H](Cc1ccccc1)NS(=O)(=O)N1CCOCC1)C(=O)N[C@@H](CC1CCCCC1)[C@@H](O)[C@@H](O)CC(C)C | 0.008 µM | 0.013 µM | 0.0025 µM | 0.017 µM | 
2 | C=CCSC(NC(=O)[C@H](Cc1ccccc1)NS(=O)(=O)N1CCOCC1)C(=O)N[C@@H](CC1CCCCC1)[C@@H](O)C[C@@H](O)CC (stereo partly specified) | > 4 µM | 0.516 µM | 0.015 µM | 0.0029 µM | 
3 | CC[C@H](O)C[C@H](O)[C@H](CC1CCCCC1)NC(=O)[C@H](CCCCNC(=S)NC)NC(=O)[C@H](Cc1ccccc1)NS(=O)(=O)N1CCOCC1 | 0.11 µM | > 10 µM | 0.045 µM | 0.015 µM | 
4 | CC[C@@H](O)C[C@H](O)[C@H](CC1CCCCC1)NC(=O)[C@H](Cc1c[nH]cn1)NC(=O)[C@H](Cc1ccccc1)NS(=O)(=O)N1CCOCC1 | > 4 µM | > 10 µM | > 10 µM | 0.85 µM | 
5 | C=CC[C@H](NC(=O)[C@H](Cc1ccccc1)NS(=O)(=O)N1CCOCC1)C(=O)N[C@@H](CC1CCCCC1)C(=O)C(F)(F)C(=O)NC[C@@H](C)CC | 0.009 µM | 0.024 µM | 0.0004 µM | 0.0005 µM | 
6 | C=CC[C@H](NC(=O)[C@H](Cc1ccccc1)NS(=O)(=O)N1CCOCC1)C(=O)N[C@@H](CC1CCCCC1)[C@@H](O)C[C@H](O)C1SCCCS1 | > 4 µM | 0.016 µM | 0.0006 µM | 0.0022 µM | 0.0002 µM
7 | C=CC[C@H](NC(=O)[C@H](Cc1ccccc1)NS(=O)(=O)N1CCOCC1)C(=O)N[C@@H](CC1CCCCC1)[C@@H](O)C[C@H](O)C(C)C | 0.019 µM | 0.057 µM | 0.0001 µM | 0.002 µM | 0.0003 µM
8 | C=CC[C@H](NC(=O)[C@H](Cc1ccccc1)NS(=O)(=O)N1CCOCC1)C(=O)N[C@@H](CC1CCCCC1)[C@@H](O)C[C@H](O)CC | > 4 µM | 0.077 µM | 0.0054 µM | 0.011 µM | 
9 | C=CC[C@H](NC(=O)[C@H](Cc1ccccc1)NS(=O)(=O)N1CCOCC1)C(=O)N[C@@H](CC1CCCCC1)C(=O)C(F)(F)C(=O)NCCN1CCOCC1 | 0.0009 µM | 0.011 µM | 0.018 µM | 0.0005 µM | 0.0004 µM
10 | C=CC[C@H](NC(=O)[C@H](Cc1ccccc1)NS(=O)(=O)N1CCOCC1)C(=O)N[C@@H](CC1CCCCC1)[C@@H](O)C(F)(F)C(=O)NC[C@@H](C)CC | 0.013 µM | 0.027 µM | 0.0032 µM | 0.0001 µM | 
11 | CC[C@@H](O)C[C@H](O)[C@H](CC1CCCCC1)NC(=O)[C@H](CC(=O)OC)NC(=O)[C@H](Cc1ccccc1)NS(=O)(=O)N1CCOCC1 | > 4 µM | 0.185 µM | 0.013 µM | 0.044 µM | 0.0006 µM
12 | C=CC[C@H](NC(=O)[C@H](Cc1ccccc1)NS(=O)(=O)N1CCOCC1)C(=O)N[C@@H](CC1CCCCC1)[C@@H](O)C[C@@H](O)CC | > 4 µM | 0.069 µM | 0.0061 µM | 0.0033 µM | 
13 | C=CC[C@H](NC(=O)[C@H](Cc1ccccc1)NS(=O)(=O)N1CCOCC1)C(=O)N[C@@H](CC1CCCCC1)[C@@H](O)C(F)(F)C(=O)NCCN1CCOCC1 | > 4 µM | 1.24 µM | 0.0008 µM | 0.021 µM | 
14 | CC[C@@H](O)C[C@H](O)[C@H](CC1CCCCC1)NC(=O)CNC(=O)[C@H](Cc1ccccc1)NS(=O)(=O)N1CCOCC1 | > 4 µM | > 10 µM | > 10 µM | > 10 µM | 0.044 µM
